Measured values from ChEMBL document CHEMBL1926614, “Substituted thiazoles V. synthesis and antitumor activity of novel thiazolo[2,3-b]quinazoline and pyrido[4,3-d]thiazolo[3,2-a]pyrimidine analogues” (2012).
The source made the active and inactive calls. No cut-off for these calls is given here.

How the values were obtained:
Type in all cases: functional
HCT-15 = experiment: Growth inhibition of human HCT15 cells at 10 uM after 48 hrs by coulter counting; details: HCT-15, 48 h, read-out: GI
Summary of the method: (§1)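 Single-dose primary screen across the full NCI 60-cell-line panel. Stocks were made in DMSO and diluted in PBS to a final DMSO below 1%. Cultures at 6 × 10⁴ cells/ml were run in duplicate wells alongside PBS/DMSO vehicle controls at 37 °C in humidified 5% CO₂. Data were expressed as percent growth of treated cells.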

SK-MEL-28 = experiment: Growth inhibition of human SK-MEL-28 cells at 10 uM after 48 hrs by coulter counting; details: SK-MEL-28, 48 h, read-out: GI; summary of the method: as §1
M14 = experiment: Growth inhibition of human M14 cells at 10 uM after 48 hrs by coulter counting; details: M14, 48 h, read-out: GI; summary of the method: as §1
NCI-H522 = experiment: Growth inhibition of human NCI-H522 cells at 10 uM after 48 hrs by coulter counting; details: NCI-H522, 48 h, read-out: GI; summary of the method: as §1
T47D = experiment: Growth inhibition of human T47D cells at 10 uM after 48 hrs by coulter counting; details: read-out: GI
Summary of the method: (§2)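 Single-dose screen in the NCI 60 human tumor cell line panel (nine subpanels). Compounds dissolved in DMSO and diluted in phosphate buffered saline, keeping final DMSO below 1%. Added in duplicate wells to cells at 6 × 10⁴ cells/ml. Controls held PBS and DMSO at matching dilutions. Incubated at 37 °C, humidified, 5% CO₂. Reported as percent growth of treated cells.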

CAKI-1 = experiment: Growth inhibition of human Caki1 cells at 10 uM after 48 hrs by coulter counting; summary of the method: as §1
RPMI-8226 = experiment: Growth inhibition of human RPMI8226 cells at 10 uM after 48 hrs by coulter counting; summary of the method: as §1
SN12C = experiment: Growth inhibition of human SN12C cells at 10 uM after 48 hrs by coulter counting; details: read-out: GI; summary of the method: as §1
UACC-62 = experiment: Growth inhibition of human UACC62 cells at 10 uM after 48 hrs by coulter counting; details: UACC-62, 48 h, read-out: GI; summary of the method: as §2
SNB-75 = experiment: Growth inhibition of human SNB75 cells at 10 uM after 48 hrs by coulter counting; details: SNB-75, 48 h, read-out: GI; summary of the method: as §1
[1] = Cytotoxicity against human breast cancer cells after 48 hrs by coulter counting; details: Cancer cell lines
Summary of the method: (§3)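 NCI 60-cell-line panel covering nine tumour subpanels, tested over a 5-log dose range. Compounds were dissolved in DMSO and diluted in phosphate-buffered saline to a final DMSO below 1%. Wells held 6 × 10⁴ cells/ml and were run in duplicate. Controls contained PBS and DMSO at matching dilutions. Incubation was at 37 °C in humidified 5% CO₂. GI₅₀, TGI and LC₅₀ were reported.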

OVCAR-3 = experiment: Growth inhibition of human OVCAR3 cells at 10 uM after 48 hrs by coulter counting; summary of the method: as §1
NSCLC = experiment: Cytotoxicity against human NSCLC cells after 48 hrs by coulter counting; summary of the method: as §3
MDA-MB-435 = experiment: Growth inhibition of human MDA-MB-435 cells at 10 uM after 48 hrs by coulter counting; summary of the method: as §1
[2] = Cytotoxicity against human prostate cancer cells after 48 hrs by coulter counting; details: Cancer cell lines; summary of the method: as §3
[3] = Cytotoxicity against human ovarian cancer cells after 48 hrs by coulter counting; details: Cancer cell lines; summary of the method: as §3
[4] = Growth inhibition of human NCI-322M cells at 10 uM after 48 hrs by coulter counting; details: read-out: GI; summary of the method: as §1
DU-145 = experiment: Growth inhibition of human DU145 cells at 10 uM after 48 hrs by coulter counting; summary of the method: as §1
UACC-257 = experiment: Growth inhibition of human UACC257 cells at 10 uM after 48 hrs by coulter counting; details: UACC-257, 48 h, read-out: GI; summary of the method: as §2
U-251 = experiment: Growth inhibition of human U251 cells at 10 uM after 48 hrs by coulter counting; details: U-251, 48 h, read-out: GI; summary of the method: as §2
LOX IMVI = experiment: Growth inhibition of human LOXIMVI cells at 10 uM after 48 hrs by coulter counting; summary of the method: as §1
CCRF-CEM = experiment: Growth inhibition of human CCRF-CEM cells at 10 uM after 48 hrs by coulter counting; details: read-out: GI; summary of the method: as §1
A549 = experiment: Growth inhibition of human A549 cells at 10 uM after 48 hrs by coulter counting; details: A549, 48 h, read-out: GI; summary of the method: as §1
A498 = experiment: Growth inhibition of human A498 cells at 10 uM after 48 hrs by coulter counting; details: A498, 48 h, read-out: GI; summary of the method: as §1
[5] = Cytotoxicity against human leukemia cells after 48 hrs by coulter counting; details: Leukemia cell; summary of the method: as §3
SF-268 = experiment: Growth inhibition of human SF268 cells at 10 uM after 48 hrs by coulter counting; details: SF-268, 48 h, read-out: GI; summary of the method: as §1
SR = experiment: Growth inhibition of human SR cells at 10 uM after 48 hrs by coulter counting; summary of the method: as §2
[6] = Cytotoxicity against human melanoma cells after 48 hrs by coulter counting; details: Melanoma cell; summary of the method: as §3
SNB-19 = experiment: Growth inhibition of human SNB19 cells at 10 uM after 48 hrs by coulter counting; details: SNB-19, 48 h, read-out: GI; summary of the method: as §1
SK-MEL-5 = experiment: Growth inhibition of human SK-MEL-5 cells at 10 uM after 48 hrs by coulter counting; details: SK-MEL-5, 48 h, read-out: GI; summary of the method: as §1
TK-10 = experiment: Growth inhibition of human TK10 cells at 10 uM after 48 hrs by coulter counting; details: TK-10, 48 h, read-out: GI; summary of the method: as §2
EKVX = experiment: Growth inhibition of human EKVX cells at 10 uM after 48 hrs by coulter counting; details: read-out: GI; summary of the method: as §1
OVCAR-8 = experiment: Growth inhibition of human OVCAR8 cells at 10 uM after 48 hrs by coulter counting; details: OVCAR-8, 48 h, read-out: GI; summary of the method: as §1
NCI-H226 = experiment: Growth inhibition of human NCI-H226 cells at 10 uM after 48 hrs by coulter counting; details: NCI-H226, 48 h, read-out: GI; summary of the method: as §1
HCT-116 = experiment: Growth inhibition of human HCT116 cells at 10 uM after 48 hrs by coulter counting; summary of the method: as §1
SK-MEL-2 = experiment: Growth inhibition of human SK-MEL-2 cells at 10 uM after 48 hrs by coulter counting; details: SK-MEL-2, 48 h, read-out: GI; summary of the method: as §1
[7] = Cytotoxicity against human renal cancer cells after 48 hrs by coulter counting; details: Cancer cell lines; summary of the method: as §3
K562 = experiment: Growth inhibition of human K562 cells at 10 uM after 48 hrs by coulter counting; details: K562, 48 h, read-out: GI; summary of the method: as §1
UO-31 = experiment: Growth inhibition of human UO31 cells at 10 uM after 48 hrs by coulter counting; details: UO-31, 48 h, read-out: GI; summary of the method: as §2
[8] = read-out: LC50 (the source's name)

In the case of `CCN1CC2=C(N=C3SC=CN3C2c2ccc(OC)c(OC)c2)/C(=C/c2ccc(OC)c(OC)c2)C1` (stereo not drawn), the inhibition of growth at 10 µM (HCT-15) is reported as 75.8%, the inhibition of growth at 10 µM (SK-MEL-28) is reported as 61.3% and the inhibition of growth at 10 µM (M14) is reported as 94.3%. For the same molecule, the inhibition of growth at 10 µM (NCI-H522) was 46.1%, the inhibition of growth at 10 µM (T47D) was greater than 10% and the “growth inhibition (GI)” value (CAKI-1) was “Active”. For the same molecule, the “growth inhibition (GI)” value (RPMI-8226) was “Active”, the inhibition of growth at 10 µM (SN12C) was 83.1% and the inhibition of growth at 10 µM (UACC-62) was 62.4%. For the same molecule, the inhibition of growth at 10 µM (SNB-75) was 71.4%, the GI50 [1] was 19.3 µM and the TGI [1] was 43.9 µM. The CC50 [1, 8] was 74.7 µM, the “growth inhibition (GI)” value (OVCAR-3) was “Active” and the GI50 (NSCLC) was 3.2 µM. The TGI (NSCLC) was 40.1 µM, the CC50 (NSCLC; [8]) was 76.5 µM and the “growth inhibition (GI)” value (MDA-MB-435) was “Active”. For the same molecule, the GI50 [2] was 3.4 µM, the LC50 (concentration killing 50% of cells) [2] was 68.4 µM and the TGI [2] was 29.8 µM. For the same molecule, the GI50 [3] was 3.2 µM, the TGI [3] was 48.9 µM and the CC50 [3, 8] was 90.5 µM. The inhibition of growth at 10 µM [4] was 19.1%, the “growth inhibition (GI)” value (DU-145) was “Active” and the inhibition of growth at 10 µM (UACC-257) was 63.2%. The inhibition of growth at 10 µM (U-251) was 90%, the “growth inhibition (GI)” value (LOX IMVI) was “Active” and the inhibition of growth at 10 µM (CCRF-CEM) was 94%. It also gave an inhibition of growth at 10 µM (A549) of 61.1%, an inhibition of growth at 10 µM (A498) of 18.4% and a GI50 [5] of 2.6 µM. The TGI [5] was 30.7 µM, the CC50 [5, 8] was greater than 100 µM and the inhibition of growth at 10 µM (SF-268) was 76%. For the same molecule, the “growth inhibition (GI)” value (SR) was “Active”, the GI50 [6] was 3.4 µM and the TGI [6] was 10.1 µM. The CC50 [6, 8] was 44.6 µM, the inhibition of growth at 10 µM (SNB-19) was 52.9% and the inhibition of growth at 10 µM (SK-MEL-5) was 60.9%. It also gave an inhibition of growth at 10 µM (TK-10) of 46.5%, an inhibition of growth at 10 µM (EKVX) of 27.1% and an inhibition of growth at 10 µM (OVCAR-8) of 95.9%. The inhibition of growth at 10 µM (NCI-H226) was 53.2%, the “growth inhibition (GI)” value (HCT-116) was “Active” and the inhibition of growth at 10 µM (SK-MEL-2) was 11.5%. For the same molecule, the GI50 [7] was 3.1 µM, the LC50 (concentration giving 50% net cell kill) [7] was 52.8 µM and the TGI [7] was 9.8 µM. The inhibition of growth at 10 µM (K562) was 95.2% and the inhibition of growth at 10 µM (UO-31) was 40.7%.
